Experimental data published in ChEMBL document CHEMBL4627406, “Amino Acids Bearing Aromatic or Heteroaromatic Substituents as a New Class of Ligands for the Lysosomal Sialic Acid Transporter Sialin” (J Med Chem, 2020).

Key:
Sialin [1] = biological target: T1, Sialin (Homo sapiens, UniProt Q9NRA2); assay: Inhibition of human recombinant-Sialin expressed in HEK293 cells assessed as reduction in [3H]Neu5Ac uptake at 30 to 300 uM incubated for 15 mins by liquid scintillation counting method; type: cell-based
T1 sequence (Q9NRA2 whole entry): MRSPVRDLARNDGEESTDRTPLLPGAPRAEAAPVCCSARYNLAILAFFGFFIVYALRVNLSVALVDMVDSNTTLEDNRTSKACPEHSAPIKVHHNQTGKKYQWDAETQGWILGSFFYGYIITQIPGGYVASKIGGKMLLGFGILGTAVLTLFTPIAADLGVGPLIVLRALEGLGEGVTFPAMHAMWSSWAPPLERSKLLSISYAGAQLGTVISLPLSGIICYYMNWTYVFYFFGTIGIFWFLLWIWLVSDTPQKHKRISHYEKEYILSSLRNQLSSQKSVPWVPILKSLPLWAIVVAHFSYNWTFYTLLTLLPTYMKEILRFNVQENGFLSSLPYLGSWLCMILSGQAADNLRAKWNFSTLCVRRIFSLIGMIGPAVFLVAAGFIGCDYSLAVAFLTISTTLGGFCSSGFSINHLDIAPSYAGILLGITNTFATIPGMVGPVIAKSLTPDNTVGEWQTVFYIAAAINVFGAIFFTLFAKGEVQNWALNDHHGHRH
In short: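 HEK293 cells expressing EGFP-human sialin L22G/L23G (sorting mutant at the plasma membrane), assayed 2 days after lipofection. Uptake of [3H]Neu5Ac (12.5 nM) over 15 min at room temperature in MES-Na+ pH 5.0 with inhibitor added together with tracer. Cells washed twice ice-cold, radioactivity counted by liquid scintillation. Dose-response run in triplicate, two to three independent experiments.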

[2] = Lipophilicity, log Pof the compound; type: physicochemical; conditions: octanol/water
Sialin [3] = biological target: T1, Sialin; assay: Non-competitive inhibition of human recombinant-Sialin expressed in HEK293 cells assessed as reduction in [3H]Neu5Ac uptake incubated for 15 mins by liquid scintillation counting method; type: cell-based

| SMILES | IC50 (Sialin [1]) | logP [2] | Ki (Sialin [3]) | Ki (Sialin [1]) |
| --- | --- | --- | --- | --- |
| CC(C)C[C@H](NC(=O)OCC1c2ccccc2-c2ccccc21)C(=O)O | 23.3 to 24 µM | 4.1 | 10.2 µM |  |
| CC(C)C[C@H](NC(=O)N1CCCCCC1)C(=O)N[C@H](Cc1cn(C)c2ccccc12)C(=O)N[C@H](Cc1ccccn1)C(=O)O |  | 2.29 |  | 20 µM |
| O=C(N[C@@H](CSCc1cc(=O)oc2cc(O)ccc12)C(=O)O)OCC1c2ccccc2-c2ccccc21 | 2.4 to 2.9 µM | 3.91 | 7.8 µM |  |
